Screening data (PubChem BioAssay)
STAT1 inh: reduces IFN-gamma driven STAT1 reporter signal. NIH 3T3 STAT1-luciferase reporter, luminescence. inhibition, % at 5.5 µM. 200,000 compounds, 0.35% hits;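 active means inhibition above a set limit, the mean inhibition across all tested compounds plus 3 SD, cut at about 34% in these data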;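 further: 0% = IFN-gamma with DMSO and 100% = IFN-gamma with 300 µM nifuroxazide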
STAT3 act: increases IL-6 driven STAT3 reporter signal | U3A cells, IL-6 STAT3-luciferase reporter, luminescence; 100% = signal with IL-6 EC80 alone | activation (% of control), % at 5.6 µM | 190,000 compounds, 0.91% hits;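 active means activation above the screen-wide mean of compound activation plus 3 SD, cut at about 130% in these data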;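 further: 0% = background luminescence of wells with medium and substrate only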
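Material: STAT3-luciferase reporter U3A cells; Probe or stimulus: IL-6 (33 ng/mL); Incubation: compound pre-incubation 1 h before IL-6, then 6 h stimulation at 37 °C; Technique: luminescence from STAT3-driven luciferase reporter; Evaluation: % activation versus median of IL-6-stimulated wells; Controls: IL-6-only high control.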
Platelet DG rel: platelet dense granule release activity | human platelet-rich plasma, SFLLRN dense granule ATP release, luminescence | inhibition, %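 (compounds screened at 7.5 µM in platelet-rich plasma)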 | 300,000 compounds, 0.22% hits;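 active means mean replicate score, as percent of positive control, at or above 50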
STAT3 blocker: STAT3 signaling inhibition; U3A cells, IL-6 STAT3-luciferase reporter, luminescence; host cell line lacks STAT1; inhibition, % at 5.5 µM; 190,000 compounds, 0.89% hits;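 active means inhibition above the mean inhibition across all screened compounds plus 3 SD, cut at about 44% in these data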;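 further: 0% = DMSO only wells and 100% = 100 µM nifuroxazide control wells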
PERK inh: inhibitors of human PERK kinase; Q9NZJ5; CHO PERK-DD fusion, SEAP luminescence translation reporter; inhibition, % at 5.6 µM; 220,000 compounds, 0.17% hits;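 active means inhibition above the mean inhibition of all tested compounds plus 3 SD, set separately per screening campaign, cut at about 2.9% in these data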;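 further: PERK kinase domain activated by AP20187 dimerizer at 100 nM; 0% = DMSO with dimerizer and 100% = rapamycin at 8.4 µM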
Target sequence (Q9NZJ5 whole entry, looked up, the tested form may be a part): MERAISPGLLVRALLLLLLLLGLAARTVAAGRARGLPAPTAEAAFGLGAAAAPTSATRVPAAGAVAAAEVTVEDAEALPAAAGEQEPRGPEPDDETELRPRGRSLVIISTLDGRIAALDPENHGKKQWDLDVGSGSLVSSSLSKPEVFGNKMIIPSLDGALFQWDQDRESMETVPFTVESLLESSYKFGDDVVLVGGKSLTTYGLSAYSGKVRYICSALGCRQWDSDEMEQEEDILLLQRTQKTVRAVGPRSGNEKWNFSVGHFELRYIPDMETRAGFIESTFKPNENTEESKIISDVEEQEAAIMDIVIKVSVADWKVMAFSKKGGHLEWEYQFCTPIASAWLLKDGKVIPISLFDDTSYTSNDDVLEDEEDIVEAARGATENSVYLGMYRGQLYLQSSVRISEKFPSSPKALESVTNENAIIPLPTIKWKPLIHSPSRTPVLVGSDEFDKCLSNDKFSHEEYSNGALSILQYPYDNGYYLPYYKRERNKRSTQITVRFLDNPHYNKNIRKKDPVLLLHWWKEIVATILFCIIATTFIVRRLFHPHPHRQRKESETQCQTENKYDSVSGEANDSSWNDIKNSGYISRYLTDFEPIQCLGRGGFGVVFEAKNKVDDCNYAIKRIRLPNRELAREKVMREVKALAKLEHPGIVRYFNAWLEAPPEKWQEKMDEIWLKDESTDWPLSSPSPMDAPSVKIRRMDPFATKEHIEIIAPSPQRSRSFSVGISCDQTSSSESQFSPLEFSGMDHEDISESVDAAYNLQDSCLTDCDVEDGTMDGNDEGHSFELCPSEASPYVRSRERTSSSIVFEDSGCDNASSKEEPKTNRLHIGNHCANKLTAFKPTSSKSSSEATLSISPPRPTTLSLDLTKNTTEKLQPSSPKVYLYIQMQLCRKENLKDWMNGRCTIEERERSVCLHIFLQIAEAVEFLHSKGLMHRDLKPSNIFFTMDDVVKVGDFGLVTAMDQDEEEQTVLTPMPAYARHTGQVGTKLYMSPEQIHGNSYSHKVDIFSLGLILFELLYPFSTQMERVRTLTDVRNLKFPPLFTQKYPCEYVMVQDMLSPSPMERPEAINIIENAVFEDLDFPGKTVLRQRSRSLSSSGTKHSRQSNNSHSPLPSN
Active calls of the source: *; nt = not tested or not shown. Rows were chosen to be rich in hits. Some 1.4% of all compounds tested hit in one or more screens of this group.

SMILES	STAT1 inh	STAT3 act	Platelet DG rel	STAT3 blocker	PERK inh
Cc1nc(NC(=O)CC(C)C)sc1-c1csc(Nc2ccc(Cl)cc2Cl)n1	-8.8	104.7	6.2	-0.5	-0.4
CCOC(=O)CCCCC(=O)c1[nH]c(=O)[nH]c1CSc1nnc2c3cc(Br)ccc3n(C)c2n1	-6.8	133.6*	2.1	-35.8	0.0
CCOC(=O)c1cn2nc(SCc3ccccc3)nc2nc1C	nt	nt	-0.2	nt	nt
CCCCc1ccc(S(=O)(=O)NCCc2ccncc2)cc1	8.3	71.7	-3.1	38.1	-0.4
COc1ccc(C2C(C(=O)c3ccccc3)N3c4ccccc4C=CC3C2[N+](=O)[O-])cc1 (stereo not drawn)	0.0	132.9*	nt	-38.0	0.3
COc1ccccc1NC(=O)COc1ccc(/C=N/NC(=O)CSCc2ccc(Cl)cc2)cc1	-6.5	100.0	1.3	1.5	3.3*
CCc1ccc(C2c3[nH]c4ccccc4c3CCN2C(=O)c2cc(C)nn2C)cc1 (stereo not drawn)	13.1	133.4*	6.0	-31.5	0.2
Nc1c(Cl)ncnc1N/N=C/c1ccc(O)cc1	nt	nt	71.9*	nt	0.6
C=C(C)Cn1cnc2c(oc3nc4c(cc32)CCCC4)c1=O	nt	nt	5.2	nt	1.3
COc1ccc(S(=O)(=O)N(CC(=O)NC2CCCCC2)c2ccc(F)cc2)cc1	nt	nt	-9.1	nt	nt
O=C(O/N=C\c1ccc(N2CCCCC2)c([N+](=O)[O-])c1)c1ccc(Cl)cc1Cl	3.4	103.8	14.4	3.3	3.0*
COc1ccc(Nc2nc(C)cc(C)c2C#N)c(OC)c1	nt	nt	-1.0	nt	nt
Cc1ccc(NC(=O)c2cc3ccccc3oc2=O)cc1S(=O)(=O)N(C)C	57.7*	20.2	8.2	99.7*	-0.4
Cc1ccc(S(N)(=O)=O)cc1NC(=O)C1CC2CCC1C2 (stereo not drawn)	0.3	98.0	-9.1	9.1	3.0*
NNc1nc2c(-c3ccc(Cl)cc3)nnn2c2ccccc12	-41.3	143.6*	3.6	-54.1	0.3
c1ccc(-c2noc(-c3ccc4ccccc4c3)n2)nc1	88.4*	9.3	24.5	112.6*	0.8
CC(NC(=O)CCN1N=C(c2ccccc2)CCC1=O)c1ccc2c(c1)OCCO2 (stereo not drawn)	2.6	96.9	-2.9	7.3	0.2
Nc1nn2cc(-c3ccccc3)nc2c2ccccc12	-47.4	135.0*	18.3	-39.8	0.4
CCC(C)CCN1C(Nc2ccccc2)=NC[C@@H]1C (stereo partly drawn)	nt	nt	-2.3	nt	nt
Cc1cc(C)n(CCC(=O)N2c3ccccc3CC2C)n1 (stereo not drawn)	nt	nt	-5.1	nt	nt
CCOC(=O)C1CCN(S(=O)(=O)c2c[nH]c(=O)[nH]c2=O)CC1	nt	nt	-4.0	nt	nt
O=C(CN1C(=O)CSC1=O)Nc1ccccc1N1CCOCC1	7.0	97.9	2.9	6.6	3.1*
CSc1ccccc1C(=O)Nc1nc2ccccc2[nH]1	-12.2	96.2	26.2	9.1	-0.4
O=S(=O)(Nc1ccc(O)c2ccccc12)c1ccc(Br)cc1	nt	nt	12.5	nt	nt
O=C(N/N=C\c1ccc(-c2ccccc2[N+](=O)[O-])o1)C1COc2ccccc2O1 (stereo not drawn)	5.0	133.3*	-3.8	-46.2	0.0
SMILES	STAT1 inh	STAT3 act	Platelet DG rel	STAT3 blocker	PERK inh
CC(C)(C)c1ccc(C(=O)Nc2ccc(CC(=O)O)cc2)o1	53.8*	30.8	-13.8	82.8*	-0.7
COc1cccc(C(=O)Nc2nc3ccccc3[nH]2)c1	43.5*	29.3	31.4	86.1*	-1.9
CN1C(=O)/C(=C/c2cn(CC(=O)N3CCCCC3)c3ccccc23)c2ccccc21	0.4	132.7	54.5*	-39.5	-1.8
COc1cccc(NC(=S)N2CCN(C/C=C/c3ccccc3)CC2)c1	2.9	85.3	3.5	23.5	-0.3
CCc1ccccc1NC(=O)CC1SCCNC1=O (stereo not drawn)	-11.8	101.2	-3.1	0.5	1.0
Cc1cccc(C)c1OCCNC(=O)C(=O)NCc1ccco1	0.9	117.3	-5.1	-15.0	0.8
O=C1C(Nc2ccc(O)cc2)=C/C(=N/S(=O)(=O)c2cccs2)c2ccccc21	89.9*	26.4	-1.3	86.3*	-1.6
CCN(CC)S(=O)(=O)c1cccc(C(=O)NC(C)C(c2cccs2)N2CCCC2)c1 (stereo not drawn)	5.9	99.8	-4.4	2.7	0.1
C/C(CC(=O)NCC(C)C)=N\NC(=O)COc1cc(C)c(Br)cc1Br	0.4	89.8	0.7	11.7	1.3
Cn1c(=O)c2c(nc(CN3CCCCC3)n2CCCc2ccccc2)n(C)c1=O	6.3	106.7	2.0	-5.8	-0.8
CC(=O)NCc1c(Cl)cccc1-n1cccc1	-5.2	110.5	17.2	-1.9	3.3*
Cc1ccc(C(C)C)c(OCC(=O)Nc2ccc(N3CCN(S(C)(=O)=O)CC3)cc2)c1	-1.4	133.3*	nt	-36.3	-0.7
N#CC(C#N)=C1C=CC=CN1/C(=C\c1ccccc1Cl)C(=O)c1ccccc1	35.1*	95.4	nt	13.2	-0.3
Cc1cccc(C)c1C(=NCCCN(C)C)c1ccccc1	2.7	101.1	-4.4	-3.7	-1.0
CCCc1ccc(C(=O)CCC(=O)NNC(=O)c2ccncc2)cc1	nt	nt	17.4	nt	nt
CCc1ccc(S(=O)(=O)/N=C2\C=CC(=O)c3ccccc32)cc1	3.4	144.8*	-6.2	-50.0	0.2
CN(C)c1ccc(/C=C/c2nc3ccccc3s2)cc1	91.0*	14.4	64.3*	107.8*	0.4
COc1cc(SC)ccc1C(=O)NNC(=O)c1cc(C)oc1C	nt	nt	57.7*	nt	nt
CC(C)c1ccc(-n2c(-c3ccccc3)c[n+]3c2CCc2ccccc2-3)cc1	40.5*	34.6	2.4	79.8*	0.0
CCOC(=O)C(=Cc1ccc(Br)cc1)C(=O)OCC	nt	nt	4.4	nt	-1.3
Cc1ccccc1C(=O)O/N=C(\N)c1ccccc1	nt	nt	60.2*	nt	nt
CN(C)c1ccc(/C=C/c2ccc3ccccc3n2)cc1	nt	nt	97.4*	nt	0.4
O=C(OCC(=O)c1ccc(Cl)cc1Cl)c1cnccn1	nt	nt	-3.1	nt	nt
O=C(Nc1cc(C(F)(F)F)ccc1Cl)c1ccncc1	-6.1	87.6	-14.2	16.7	0.3
COC(=O)N/N=C/c1ccc(OC(=O)/C=C/c2ccco2)cc1	nt	nt	7.6	nt	2.9*
CN(C)c1ccc(C(=O)Nc2nc3c(s2)CCCC3)cc1	-21.5	71.1	20.1	39.7	0.6
N#Cc1ccsc1NC(=O)CN1CCN(S(=O)(=O)c2ccccc2C(F)(F)F)CC1	-0.7	103.7	-11.7	-3.6	-1.0
CSCCC(=O)N1CCN(CC(=O)N2CCCC2)CC1	nt	nt	1.9	nt	nt
Cc1ccc(CSC2=Nc3ccccc3C3=NC(=O)CN23)cc1	-16.4	89.5	3.2	16.0	1.5
N#CCCn1cc(C=O)c(-c2cccs2)n1	-4.2	102.4	-1.8	1.6	0.1
